# SMARCA2 activ – SMARCA2 (BRM) function activators, primary screen, cell-based, luminescence, high throughput. AID 652017, 2013. MG213 cells, MMTV-luciferase reporter, dexamethasone, overnight. activation, % at 9.1 µM. 370,000 tested, 1% active; in the data active = activation above about 7.8%;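 also: 0% = vehicle wells and 100% = reference activator wells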
# H9c2 TAG inh – inhibitors of triacylglycerol accumulation, primary screen, cell-based, uHTS, fluorescence, H9c2; H9c2 cells, Nile Red lipid (TAG) fluorescence; cells loaded with 200 µM oleic acid; inhibition, % at 12.5 µM; AID 651582, 2012; 230,000 tested, 0.66% active;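 active = pattern-corrected inhibition of lipid staining of at least 50% with the nuclear-stain viability signal not falling by more than 50%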;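 also: 0% = DMSO wells and 100% = triacsin C control wells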
# Efflux pump inh – inhibitors of Candida efflux pumps in yeast, primary screen, S. cerevisiae, Nile Red, multiplex | S. cerevisiae Candida pump triplex | inhibition, % at 10 µM | 330,000 tested, 0.44% active;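 active = plate passing quality check with inhibition over a set limit, or well fluorescence over plate mean plus 4 SD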;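 also: Nile Red retained in pooled yeast measured as flow cytometry median fluorescence; 0% = buffer negative control and 100% = Enniatin B positive control; higher means more Nile Red kept so more efflux inhibition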
# Tb MetRS inh – T. brucei MetRS inhibitors, primary screen, biochemical, luminescence | methionyl-tRNA synthetase (Trypanosoma brucei brucei) | purified T. brucei MetRS, ATP depletion, Kinase-Glo luminescence | inhibition, % at 11.9 µM | 360,000 tested, 0.4% active | AID 624268, 2012;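 active = inhibition above a per-plate cutoff of the control wells' mean inhibition plus 3 SD, cut at about 5.5% in these data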;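 also: 0% = DMSO wells median and 100% = median of wells with control inhibitor compound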
#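 Material – parasite MetRS enzyme · Medium – HEPES-MgCl2-KCl buffer plus DTT, spermine, BSA, pyrophosphatase · Reagent – ATP, methionine and E. coli bulk tRNA substrates · Times – 15 min enzyme-compound preincubation, 2 h reaction, 10 min detection, 25 °C · Measured by – luminescence of leftover ATP · Evaluation – percent inhibition relative to median high and low control wells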
# AHR act – AHR activators, primary screen, cell-based, luminescence, luciferase reporter, human; AHR-responsive luciferase reporter cells; activation, % at 5 µM; 320,000 tested, 2.5% active; in the data active = activation above about 47%;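 also: 0% = vehicle wells and 100% = reference agonist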
# Target sequence (P35869 whole entry, looked up): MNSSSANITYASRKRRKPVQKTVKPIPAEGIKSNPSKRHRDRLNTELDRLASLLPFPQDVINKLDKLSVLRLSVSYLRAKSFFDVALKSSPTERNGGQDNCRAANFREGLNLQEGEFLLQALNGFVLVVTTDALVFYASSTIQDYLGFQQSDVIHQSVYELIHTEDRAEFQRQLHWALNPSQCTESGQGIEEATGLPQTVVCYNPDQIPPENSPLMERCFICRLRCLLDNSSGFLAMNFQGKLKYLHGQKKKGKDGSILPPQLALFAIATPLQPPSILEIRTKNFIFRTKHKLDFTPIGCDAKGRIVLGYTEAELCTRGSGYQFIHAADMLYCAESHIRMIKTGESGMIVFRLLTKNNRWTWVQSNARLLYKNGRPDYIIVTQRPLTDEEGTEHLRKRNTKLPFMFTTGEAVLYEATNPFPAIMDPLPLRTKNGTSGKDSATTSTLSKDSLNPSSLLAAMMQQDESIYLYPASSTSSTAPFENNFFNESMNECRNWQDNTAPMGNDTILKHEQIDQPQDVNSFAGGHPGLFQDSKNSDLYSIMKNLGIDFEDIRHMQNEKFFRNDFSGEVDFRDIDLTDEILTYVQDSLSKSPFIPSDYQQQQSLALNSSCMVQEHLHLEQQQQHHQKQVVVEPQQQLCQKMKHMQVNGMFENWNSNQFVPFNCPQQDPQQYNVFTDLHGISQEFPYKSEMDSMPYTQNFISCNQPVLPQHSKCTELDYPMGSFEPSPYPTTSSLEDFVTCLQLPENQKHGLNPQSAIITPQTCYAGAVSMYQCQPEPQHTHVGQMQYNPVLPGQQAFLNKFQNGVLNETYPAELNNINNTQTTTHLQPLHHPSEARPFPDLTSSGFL
# * = called active by the depositor; nt = not tested or not shown. Compounds with a hit are over-represented: about 4.1% of the library has one in this group of screens.
SMILES,SMARCA2 activ,H9c2 TAG inh,Efflux pump inh,Tb MetRS inh,AHR act
O=C(NC(=S)Nc1cc([N+](=O)[O-])ccc1O)c1ccc2c(c1)OCO2,7,27,1,0,71*
CC(=O)Nc1cccc(NC(=O)CSc2ncc(C(=O)Nc3ccc(F)cc3)c(=O)n2C)c1,-1,8,1,0,66*
Cc1ccc2cccc(NC(=S)NC(=O)c3ccccc3)c2n1,-1,-169,0,0,56*
NC(=O)CCCn1c(C(=O)c2ccc(Cl)cc2)c2ccc(C(F)(F)F)cc2[n+]1[O-],0,-16,0,0,61*
FC(F)(F)c1cccc(NC(=S)Nc2cccc(NC(=S)Nc3cccc(C(F)(F)F)c3)n2)c1,1,-8,0,0,66*
COc1cc(NC(=O)COc2ccc(Cl)cc2)ccc1-c1cc2ccccc2oc1=O,-6,nt,0,0,55*
O=[N+]([O-])c1ccc2nc(SCc3cn4cccnc4n3)[nH]c2c1,-2,16,0,1,51*
COc1ccc(C(=O)OCCCN(C)C2CN(Cc3cn(Cc4ccccc4F)nn3)S(=O)(=O)C2)cc1OC (centres undefined),2,nt,nt,nt,nt
CCOC(=O)N1CCN(C(=O)C[C@H]2C[C@@]3(C(=O)OC)C(=C[C@H](COCc4ccccc4)O[C@@H]3C)N(Cc3cccc4ccccc34)C2=O)CC1,-3,nt,nt,nt,nt
ONC(=Nc1ccccc1Cl)c1ccccc1Cl,-5,-6,0,0,6
CCCCOCC1CN(CCCC)S(=O)(=O)c2c(cccc2N(C)S(=O)(=O)c2ccc(C)cc2)O1 (centres undefined),-1,nt,nt,nt,nt
COc1ccc(CN2C[C@H](COCc3ccccc3)Oc3cccc(F)c3S2(=O)=O)cc1,0,nt,nt,nt,nt
COc1ccc(CN2C/C(=C/c3ccccc3)N3C(=O)C[C@@H](c4ccc5ccccc5c4)N=C23)c(OC)c1,-4,nt,nt,nt,nt
COc1ccc(C(=O)OCCCN(C)C2CN(Cc3cn(Cc4cccc(F)c4)nn3)S(=O)(=O)C2)cc1OC (centres undefined),0,nt,nt,nt,nt
O=C(N/N=C/c1cc([N+](=O)[O-])ccc1O)c1cccc2cc[nH]c12,-4,61*,0,-1,6
Cc1ccccc1CN1CCCCC(NC(=O)c2ccccc2)C1=O (centres undefined),-2,nt,nt,nt,nt
O=C1Nc2ccc(Br)cc2C1(O)c1ccccc1 (centres undefined),4,nt,0,0,28
O=C(NNc1nc2ccccc2s1)Nc1ccccc1,4,nt,0,0,59*
Cc1ccsc1/C=N/Nc1nc2ccccc2s1,0,nt,0,-1,71*
COc1cc(/C=N/Nc2snc(SC)c2C#N)cc(OC)c1OC,-4,5,0,0,2
COc1ccc(-c2cc3ccccc3cn2)cc1,5,-1,0,0,51*
COCCNC(=O)c1cc(-c2ccccc2OC)on1,-1,-2,0,0,-1
C/C(=C\C(=O)c1ccccc1)Nc1ccc2c(c1)OCO2,2,nt,1,1,47*
C=C(C)[C@@H]1CC2=C(OC)C(CC=C(C)C)(CC=C(C)C)C(=O)C(C(=O)c3ccccc3)=C2O1,2,nt,nt,nt,nt
CC(=O)Nc1ccc(S(=O)(=O)Nc2nc3ccccc3nc2N2CCc3ccccc3C2)cc1,4,nt,2,0,54*
SMILES,SMARCA2 activ,H9c2 TAG inh,Efflux pump inh,Tb MetRS inh,AHR act
O=C(Nc1cccc(S(=O)(=O)N2CCCCC2)c1)c1ccc([N+](=O)[O-])o1,3,74*,0,1,-1
Oc1csc(Cc2nc(-c3ccc(Br)cc3)cs2)n1,4,10,0,1,78*
CCOC(=O)c1ccc(-n2c(CN3CCN(CC)CC3)nc3ccc([N+](=O)[O-])cc3c2=O)cc1,7.9*,7,0,-1,6
Cc1ccc2nc(SCC(=O)NC(=O)NCc3ccco3)[nH]c2c1,-1,-23,0,0,61*
N#Cc1ccc(/C=C2\CC3(OC(=O)C4CCCC4)CCCN2C3)cc1 (centres undefined),-5,nt,nt,nt,nt
CC(C)(C(=O)c1ccccc1)/[N+]([O-])=C/c1ccccc1,6,nt,0,-1,-1
CC(=O)n1cc(N(C(=O)CCl)c2ccc(Cl)cc2)c2ccccc21,nt,67*,0,0,4
Fc1cccc(F)c1/C=N/N1CCOCC1,7.9*,-15,0,-1,-3
CCn1c(SCC(=O)N2CCN(c3ccccc3)CC2)nc2c([nH]c3ccccc32)c1=O,-2,35,0,0,54*
